Assay outcomes: PubChem BioAssay, several laboratories
An excerpt weighted towards active compounds, which were near 1.9% of everything screened.
PP1 counter: counter-screen for PP5 inhibitors: inhibitors of human PP1-alpha | hit rate 0.9% among 320,000 | inhibition, % at 6.7 µM | purified PP1alpha, OMFP fluorescence | P62136;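 active = inhibition above the mean inhibition of all tested compounds plus 3 SD, computed separately for each screening campaign, cut at about 15% in these data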
DNA FID counter: counter-screen for HCV NS3 helicase inhibitors: DNA intercalator displacement; inhibition, % at 7.9 µM; hit rate 0.17% among 290,000; DNA fluorescent intercalator displacement, fluorescence; in the data active = inhibition above about 37%;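 also: 0% = vehicle and 100% = reference compound; higher means more ethidium bromide displaced from hairpin DNA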
PP5 primary: blocks human protein phosphatase 5 activity; hit rate 0.18% among 320,000; inhibition, % at 6.7 µM; purified PP5c, OMFP substrate fluorescence;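 active = inhibition above the campaign's mean inhibition across all tested compounds plus 3 SD, cut at about 9.5% in these data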;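 also: 0% = DMSO only and 100% = 100 µM cantharidin control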
Target sequence (P53041 whole entry, looked up): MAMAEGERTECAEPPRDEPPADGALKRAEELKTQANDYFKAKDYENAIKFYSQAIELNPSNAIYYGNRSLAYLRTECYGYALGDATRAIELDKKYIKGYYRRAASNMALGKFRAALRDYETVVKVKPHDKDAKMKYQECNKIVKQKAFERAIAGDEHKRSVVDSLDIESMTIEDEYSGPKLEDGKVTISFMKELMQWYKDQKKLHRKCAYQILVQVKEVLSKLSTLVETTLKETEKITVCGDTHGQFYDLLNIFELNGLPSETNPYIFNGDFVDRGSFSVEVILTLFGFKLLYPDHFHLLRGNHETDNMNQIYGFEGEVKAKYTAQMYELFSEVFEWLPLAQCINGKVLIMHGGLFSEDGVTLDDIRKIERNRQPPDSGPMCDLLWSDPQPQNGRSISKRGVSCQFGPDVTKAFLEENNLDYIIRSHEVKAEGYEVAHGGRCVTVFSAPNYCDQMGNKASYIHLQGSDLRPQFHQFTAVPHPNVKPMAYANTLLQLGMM
HCV NS3 hel inh: inhibitors of Hepatitis C virus NS3 helicase | NS3 helicase DNA unwinding, Cy5 molecular beacon fluorescence | inhibition, % at 10.9 µM | AID 1800 | hit rate 0.56% among 290,000;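 active = inhibition above the mean of all tested compounds plus 3 SD, set per campaign, cut at about 35% in these data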;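 also: 0% = DMSO wells and 100% = thioflavine S control wells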
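test system = hepatitis C virus NS3 helicase domain fragment enzyme | reagent = annealed dual-labelled DNA beacon duplex, ATP-started | times = 1 h at 25 °C | detection = Cy5 fluorescence, 0 and 60 min reads | read-out basis = percent inhibition from t60/t0 fluorescence ratio | control set = DMSO and thioflavine S | replication = one well per compound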
HIF act: HIF pathway transcriptional activation; activation, % at 7.5 µM (by protocol); hit rate 0.32% among 300,000; AID 1910; U2OS HRE-luciferase reporter, luminescence; normalized: DMSO 0%, desferrioxamine 100%;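 active = mean activation of at least 10% of the iron chelator positive control signal, with at least half of replicates also reaching 10%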
* = called active by the depositor; . = no result shown.

SMILES	PP1 counter	DNA FID counter	PP5 primary	HCV NS3 hel inh	HIF act
O=c1c(-c2nnc(SCc3ccc(Cl)cc3Cl)o2)cccn1Cc1ccccc1	16*	-6	-2	1	0
COc1cc2ncnc(NCCCN3CCOCC3)c2cc1OC	-7	76*	2	30	-1
CC1(C)CC(=O)C=C(c2ccc(F)nc2)C1	-4	.	2	.	.
O=C(O)c1cc(O)c2c(c1)[C@H]([C@H]1c3cc(C(=O)O)cc(O)c3C(=O)c3c(O[C@@H]4O[C@H](CO)[C@@H](O)[C@H](O)[C@H]4O)cccc31)c1cccc(OC3O[C@H](CO)[C@@H](O)[C@H](O)[C@H]3O)c1C2=O (stereo not given in full)	86*	.	9	.	-1
O=C(C[n+]1ccn(CCCNP2(=O)C=C(c3ccccc3)OC(c3ccccc3)=C2)c1)c1cccs1	6	25	2	-48	101*
COc1ccc(S(=O)(=O)N(Cc2ccccc2)c2ccccc2C(=O)O)cc1	-1	-36	0	-13	2
CCc1ccccc1NC(=O)N1CCC(NC(=O)C(Cc2ccc(OC)c(OC)c2)NC(C)=O)CC1 (stereo not given)	2	-4	2	6	0
Cc1cccc2cc3c(N)c(C#N)sc3nc12	4	0	4	12	-1
COc1cccc2c1C(=O)c1c(O)c3c(c(O)c1C2=O)C[C@@](O)(C(=O)CO)C[C@@H]3O[C@H]1C[C@H](N)[C@H](O)[C@H](C)O1	-3	59*	0	8	-3
CN(C(=O)c1ccc(NC(=O)Cc2cccc(NC(=O)C3CCN(C(=O)C4CCCC4)CC3)c2)cc1)C1CCCC1	-2	.	3	.	.
Cc1[nH][nH]c(=O)c1C(c1c(C)[nH][nH]c1=O)c1cn(Cc2cccc3ccccc23)c2ccccc12	16*	-7	3	3	.
Cc1sc2ncnc(Sc3nnnn3-c3ccc(Cl)cc3)c2c1C	0	3	0	-4	17*
C=CCn1c(COc2ccccc2F)nnc1SCC(=O)c1c[nH]c2ccccc12	1	-10	1	-16	0
COc1ccc(C2CC(c3ccccc3)=NN2C(=O)CSc2nnnn2-c2cccc(C)c2)cc1 (stereo not given)	-4	.	0	.	-1
COc1cccc(/C=N/NC(=O)c2cc3c(OC)ccc(OC)c3[nH]2)c1O	16*	-19	2	-6	-11
CCC1=NN2C(=N)/C(=C\c3cccn3-c3ccc(Cl)cc3)C(=O)N=C2S1	-3	-2	0	4	-1
CCCCCCc1nc2ccccc2c(=O)n1NC(=O)c1c(O)c2cccc3c2n(c1=O)CCC3	.	-3	.	-1	0
Cc1ccsc1/C=C/C1=Cc2c(sc(NC(=O)CSc3n[nH]c(N)n3)c2C#N)C(C)(C)C1	17*	-16	3	16	0
Oc1c(C(c2cccs2)N2CCN(c3ccccc3)CC2)ccc2cccnc12 (stereo not given)	19*	-8	3	8	.
CCN1CCN(C(=S)Nc2ccc3nc(N4CCN(CC)CC4)cc(C)c3c2)CC1	3	46*	-1	7	0
COc1ccc(Cl)cc1N(CC(=O)NC(C(C)C)C(C)C)S(C)(=O)=O	1	-15	1	6	0
CC(C(=O)Nc1ccccc1-c1ccccc1)N(C)Cc1nc2ccccc2c(=O)[nH]1 (stereo not given)	-1	-31	-2	4	57*
CCOc1ccccc1N1Cc2cc(C)c(C)cc2C1	15*	-14	3	-5	1
CCN(CC)CCN(C(=O)c1cc2ccccc2cc1OC)c1nc2ccc(OC)cc2s1	11	44*	5	-90	-1
COc1ccc(NC(=O)C(=O)N2N=C(C(C)C)CC2(O)C(F)(F)F)cc1 (stereo not given)	6	-4	2	0	0
SMILES	PP1 counter	DNA FID counter	PP5 primary	HCV NS3 hel inh	HIF act
COc1ccc(C2NC(=O)c3ccccc3O2)cc1 (stereo not given)	-5	-6	1	-4	1
COc1cc(OC)c(NC(=O)CN(C)S(=O)(=O)c2ccc(-c3ccc(=O)[nH]n3)s2)cc1Cl	8	-49	2	-5	0
O=C(CCc1ccccc1)NC(c1cccs1)c1cc(Cl)c2cccnc2c1O (stereo not given)	.	-15	.	9	102*
CC1(C)Cc2c(sc(NC(=O)C3CC(Cl)=CCC3C(=O)O)c2C#N)CO1 (stereo not given)	-1	-33	4	10	0
Cc1cccc2sc(NNC(=O)c3ccc(S(=O)(=O)N4CCc5ccccc5C4)cc3)nc12	16*	-15	2	-4	14*
CC(C)c1ccc(NC(=O)Cn2cccc2C2=NC(c3ccccc3)CO2)cc1 (stereo not given)	1	5	4	-65	0
N#CCC(=O)Nc1ccc(C(=O)OCC(=O)Nc2ccc3ccccc3c2)cc1	15*	.	1	.	.
c1ccc(C2[C@H]3CN(Cc4cccnc4)[C@H](c4ccccc4)C34CC2(c2ccccc2)C4)cc1 (stereo not given in full)	14	.	0	.	0
